Experimental data reported in ChEMBL document CHEMBL2311419, “Discovery of coumarin-dihydropyridine hybrids as bone anabolic agents” (J Med Chem, 2013).
Activity calls are given as the source filed them. The calls are words filed in the database; no cut-off is given here.

Assays:
Calvarial osteoblast [1] = experiment: Induction of osteoblastogenesis in mouse calvarial osteoblasts assessed as increase in expression of RUNX2 gene at 100 pM to 10 nM by qPCR analysis relative to control; type: functional
Calvarial osteoblast [2] = experiment: Induction of osteoblastogenesis in mouse calvarial osteoblasts assessed as increase in expression of COL1 gene at 100 pM to 10 nM by qPCR analysis relative to control; type: functional
Calvarial osteoblast [3] = experiment: Induction of osteoblastogenesis in mouse calvarial osteoblasts assessed as increase in expression of BMP2 gene at 100 pM by qPCR analysis relative to control; type: functional, cell-based
Mus musculus [4] = experiment: Induction of new bone formation in ovariectomized BALB/c mouse model assessed as increase in bone formation rate at 5 mg/kg/day, po qd for 8 weeks by bone histomorphometry analysis (Rvb =0.10 um'3/um'2/day); type: functional
Mus musculus [5] = experiment: Induction of osteoblast differentiation in ovariectomized BALB/c mouse model assessed as upregulation of COL1 mRNA expression at 1 mg/kg/day, po qd for 8 weeks by qPCR analysis; type: functional, organism-based
[6] = Cytotoxicity against mouse calvarial osteoblasts assessed as cell viability at 1 pM to 1 uM after 48 hrs by MTT assay; type: cell-based; settings: calvarial osteoblast
Mus musculus [7] = experiment: Inhibition of bone turnover in ovariectomized BALB/c mouse model assessed as reduction in ovariectomy-induced serum osteocalcin levels at 1 to 5 mg/kg/day, po qd for 8 weeks by ELISA relative to control; type: functional, organism-based
Mus musculus [8] = experiment: Inhibition of osteoclastogenesis in ovariectomized BALB/c mouse model assessed as suppression of RANK gene expression at 5 to 10 mg/kg/day, po qd for 8 weeks by qPCR analysis; type: functional, organism-based
Mus musculus [9] = species: Mus musculus; experiment: Stimulation of alkaline phosphatase activity in mouse calvarial osteoblasts at 1 pM to 1 uM after 48 hrs by spectrophotometric analysis relative to nifedipine
Mus musculus [10] = experiment: Antiosteoporotic activity in ovariectomized BALB/c mouse model assessed as restoration of ovariectomy-induced reduction in bone volume/trabecular volume at 5 mg/kg/day, po qd for 8 weeks (reference value: 0.45+/-0.07%); type: functional, Trabecula; set-up: scale not given: the % may be the effect or the level left
Calvarial osteoblast [11] = experiment: Induction of osteoblastogenesis in mouse calvarial osteoblasts assessed as increase in expression of osteocalcin gene at 100 pM to 10 nM by qPCR analysis relative to control; type: functional
Mus musculus [12] = experiment: Antiosteoporotic activity in ovariectomized BALB/c mouse model assessed as restoration of ovariectomy-induced reduction in bone volume/trabecular volume at 1 mg/kg/day, po qd for 8 weeks (reference value: 0.45+/-0.07%); type: functional, Trabecula; set-up: scale not given: the % may be the effect or the level left
Mus musculus [13] = experiment: Induction of osteoblast differentiation in ovariectomized BALB/c mouse model assessed as upregulation of BMP2 mRNA expression po administered qd for 8 weeks by qPCR analysis; type: functional, organism-based
Mus musculus [14] = experiment: Antiosteoporotic activity in ovariectomized BALB/c mouse model assessed as restoration of ovariectomy-induced increase in structural model index at 10 mg/kg/day, po qd for 8 weeks; type: functional, organism-based
Mus musculus [15] = experiment: Inhibition of osteoclastogenesis in ovariectomized BALB/c mouse model assessed as increase in OPG/RANKL ratio at 1 mg/kg/day, po qd for 8 weeks by qPCR analysis; type: functional, organism-based
Mus musculus [16] = experiment: Antiosteoporotic activity in ovariectomized BALB/c mouse model assessed as restoration of ovariectomy-induced increase in trabecular separation at 10 mg/kg/day, po qd for 8 weeks (reference value: 0.99+/-0.08mm); type: functional, Trabecula
Calvarial osteoblast [17] = experiment: Induction of osteoblastogenesis in mouse calvarial osteoblasts assessed as increase in BMP2 expression at 100 pM to 10 nM by Western blotting analysis; type: functional, cell-based
[18] = Stimulation of alkaline phosphatase activity in mouse calvarial osteoblasts after 48 hrs by spectrophotometric analysis
Summary of the method: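 Calvarial osteoblasts were exposed to compounds over 1 pM to 1 µM. ALP activity was read spectrophotometrically as optical density at 405 nm. Results were expressed as % ALP activity, with EC50 and Emax derived from the concentration series.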

Mus musculus [19] = experiment: Induction of osteoblast differentiation in ovariectomized BALB/c mouse model assessed as upregulation of BMP2 mRNA expression at 1 mg/kg/day, po qd for 8 weeks by qPCR analysis; type: functional, organism-based
Calvarial osteoblast [20] = experiment: Induction of osteoblastogenesis in mouse calvarial osteoblasts assessed as increase in COL1 expression at 100 pM to 10 nM by Western blotting analysis; type: functional, cell-based
Calvarial osteoblast [21] = experiment: Induction of mineralization in mouse calvarial osteoblasts assessed as increase of mineralized nodules formation at 100 pM after 21 days by alizarin red-S staining based spectrophotometric analysis; type: functional
Calvarial osteoblast [22] = experiment: Induction of proliferation of mouse calvarial osteoblasts at 1 pM to 1 uM after 48 hrs; type: functional, cell-based

Question: For `CCOC(=O)C1=C(C)NC2=C(C(=O)CCC2)C1c1cc(C(C)CC)c2oc(=O)c(C(=O)OC)cc2c1` (configuration not stated), which “fold change (FC)” value (Calvarial osteoblast [1]) is on record?
Answer: 1.5

Question: And the “fold change (FC)” value (Calvarial osteoblast [2])?
Answer: 1.5

Question: And the Activity (Calvarial osteoblast [3])?
Answer: Active

Question: What about the Activity (Mus musculus [4]) of the same compound?
Answer: 0.33 um3/um2/day

Question: What about the Activity (Mus musculus [5]) of the same compound?
Answer: Active

Question: What about the Activity [6] of the same compound?
Answer: Non-toxic

Question: And the inhibition (Mus musculus [7])?
Answer: Active

Question: What about the inhibition (Mus musculus [8]) of the same compound?
Answer: Active

Question: And the Activity (Mus musculus [9])?
Answer: 32%

Question: What about the Activity (Mus musculus [10]) of the same compound?
Answer: 2.33%

Question: What about the “fold change (FC)” value (Calvarial osteoblast [11]) of the same compound?
Answer: 1.5

Question: And the Activity (Mus musculus [12])?
Answer: 2.85%

Question: And the Activity (Mus musculus [13])?
Answer: Dose-dependent effect

Question: And the Activity (Mus musculus [14])?
Answer: Active

Question: And the inhibition (Mus musculus [15])?
Answer: Active

Question: And the Activity (Mus musculus [16])?
Answer: 0.68 mm

Question: What about the Activity (Calvarial osteoblast [17]) of the same compound?
Answer: Active

Question: And the EC50 [18]?
Answer: 1.17 µM

Question: What about the Activity (Mus musculus [19]) of the same compound?
Answer: Active

Question: And the Activity (Calvarial osteoblast [20])?
Answer: Active

Question: What about the Activity (Calvarial osteoblast [21]) of the same compound?
Answer: 65%

Question: And the Activity (Calvarial osteoblast [22])?
Answer: Active
